{
  "source": "the M2OR odorant receptor database",
  "settings_in_all_cases": "stereoisomer not certain",
  "key": {"OR2M3 (Homo sapiens)": {"target": "T1, OR2M3 (Homo sapiens) (UniProt Q8NG83)", "T1 sequence (whole entry)": "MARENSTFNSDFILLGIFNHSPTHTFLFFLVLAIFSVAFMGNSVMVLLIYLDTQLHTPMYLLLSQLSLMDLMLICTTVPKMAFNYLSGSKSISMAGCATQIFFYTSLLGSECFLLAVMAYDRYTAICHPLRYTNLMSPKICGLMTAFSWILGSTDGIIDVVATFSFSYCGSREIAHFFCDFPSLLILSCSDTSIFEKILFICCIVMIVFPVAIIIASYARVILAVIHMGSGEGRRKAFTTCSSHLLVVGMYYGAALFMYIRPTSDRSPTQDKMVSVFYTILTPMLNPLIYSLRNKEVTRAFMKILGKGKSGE", "method_in_brief": "(§1)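 Each receptor–molecule pair is labelled responsive or non-responsive (inactive) according to whether the original authors judged the measured signal statistically different from baseline. The data were taken from the main text and supplementary material of published papers and checked for typos and inconsistencies. Assay methods differed by source, with transient luciferase assays in mammalian cell lines being common.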"}, "OR2M7 (Homo sapiens)": {"target": "T2, OR2M7 (Homo sapiens) (UniProt Q8NG81)", "T2 sequence (whole entry)": "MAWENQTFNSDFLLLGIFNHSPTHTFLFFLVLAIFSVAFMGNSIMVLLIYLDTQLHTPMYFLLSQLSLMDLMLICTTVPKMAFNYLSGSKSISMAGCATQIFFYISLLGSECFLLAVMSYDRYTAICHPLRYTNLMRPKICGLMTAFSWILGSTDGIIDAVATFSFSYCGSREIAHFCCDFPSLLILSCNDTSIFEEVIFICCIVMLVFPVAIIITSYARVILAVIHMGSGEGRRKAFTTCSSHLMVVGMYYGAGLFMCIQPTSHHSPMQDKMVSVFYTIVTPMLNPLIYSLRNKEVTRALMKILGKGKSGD", "method_in_brief": "as §1"}, "OR2M4 (Homo sapiens)": {"target": "T3, OR2M4 (Homo sapiens) (UniProt Q96R27)", "T3 sequence (whole entry)": "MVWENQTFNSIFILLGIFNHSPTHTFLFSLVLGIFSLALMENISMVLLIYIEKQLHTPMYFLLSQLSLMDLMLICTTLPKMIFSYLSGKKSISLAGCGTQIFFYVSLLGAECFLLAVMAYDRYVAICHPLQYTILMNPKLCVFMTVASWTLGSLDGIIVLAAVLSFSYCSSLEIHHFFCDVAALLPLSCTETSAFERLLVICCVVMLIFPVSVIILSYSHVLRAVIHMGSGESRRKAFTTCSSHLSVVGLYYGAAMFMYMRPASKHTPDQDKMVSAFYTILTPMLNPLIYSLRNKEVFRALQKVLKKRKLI", "method_in_brief": "as §1"}, "OR2T10 (Homo sapiens)": {"target": "T4, OR2T10 (Homo sapiens) (UniProt Q8NGZ9)", "T4 sequence (whole entry)": "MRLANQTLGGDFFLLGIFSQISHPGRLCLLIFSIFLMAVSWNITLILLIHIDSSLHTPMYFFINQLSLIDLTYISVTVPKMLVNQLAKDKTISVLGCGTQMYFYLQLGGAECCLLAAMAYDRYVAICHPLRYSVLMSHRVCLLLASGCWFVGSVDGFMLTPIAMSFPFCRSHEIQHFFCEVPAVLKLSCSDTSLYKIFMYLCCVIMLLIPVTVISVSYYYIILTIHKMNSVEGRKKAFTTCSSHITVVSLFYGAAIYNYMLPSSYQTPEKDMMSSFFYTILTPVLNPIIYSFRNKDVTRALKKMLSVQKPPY", "method_in_brief": "as §1"}, "OR2M5 (Homo sapiens)": {"target": "OR2M5 (Homo sapiens) (UniProt A3KFT3)", "sequence (A3KFT3 whole entry)": "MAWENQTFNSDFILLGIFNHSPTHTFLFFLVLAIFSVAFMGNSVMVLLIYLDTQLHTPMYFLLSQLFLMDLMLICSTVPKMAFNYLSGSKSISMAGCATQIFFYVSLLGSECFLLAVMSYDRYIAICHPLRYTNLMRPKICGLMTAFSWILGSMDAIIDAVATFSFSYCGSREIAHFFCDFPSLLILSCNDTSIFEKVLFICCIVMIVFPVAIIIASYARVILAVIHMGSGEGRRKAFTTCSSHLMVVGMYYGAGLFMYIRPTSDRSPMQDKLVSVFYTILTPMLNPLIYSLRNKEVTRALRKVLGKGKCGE", "method_in_brief": "as §1"}, "OR2M5 D11G": {"test_system": "OR2M5 D11G", "sequence (as listed by the source, stated change not applied)": "as the sequence (A3KFT3 whole entry) above, with D11G counted along it", "method_in_brief": "as §1"}, "OR2S2 (Homo sapiens)": {"target": "OR2S2 (Homo sapiens) (UniProt Q9NQN1)", "sequence (Q9NQN1 whole entry)": "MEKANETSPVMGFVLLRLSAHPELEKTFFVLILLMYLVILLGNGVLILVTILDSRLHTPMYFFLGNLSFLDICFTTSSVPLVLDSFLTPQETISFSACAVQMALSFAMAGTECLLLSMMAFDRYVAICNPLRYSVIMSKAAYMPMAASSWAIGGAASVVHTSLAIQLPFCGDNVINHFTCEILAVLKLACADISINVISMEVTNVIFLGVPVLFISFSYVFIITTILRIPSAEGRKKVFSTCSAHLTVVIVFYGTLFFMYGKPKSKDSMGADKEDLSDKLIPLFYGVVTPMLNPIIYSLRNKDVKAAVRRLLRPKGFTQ", "method_in_brief": "as §1"}, "OR2T1 (Homo sapiens)": {"target": "OR2T1 (Homo sapiens) (UniProt O43869)", "sequence (O43869 whole entry)": "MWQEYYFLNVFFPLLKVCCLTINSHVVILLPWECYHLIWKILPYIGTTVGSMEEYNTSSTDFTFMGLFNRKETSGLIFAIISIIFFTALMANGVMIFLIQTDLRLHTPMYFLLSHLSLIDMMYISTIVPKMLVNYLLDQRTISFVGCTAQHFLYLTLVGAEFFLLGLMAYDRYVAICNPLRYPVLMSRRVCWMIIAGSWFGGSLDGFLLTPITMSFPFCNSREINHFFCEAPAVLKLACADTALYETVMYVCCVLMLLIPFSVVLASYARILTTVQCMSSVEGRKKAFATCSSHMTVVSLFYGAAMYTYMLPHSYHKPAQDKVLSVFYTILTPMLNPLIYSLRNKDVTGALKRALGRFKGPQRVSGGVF", "method_in_brief": "as §1"}, "OR2T11 (Homo sapiens)": {"target": "OR2T11 (Homo sapiens) (UniProt Q8NH01)", "sequence (Q8NH01 whole entry)": "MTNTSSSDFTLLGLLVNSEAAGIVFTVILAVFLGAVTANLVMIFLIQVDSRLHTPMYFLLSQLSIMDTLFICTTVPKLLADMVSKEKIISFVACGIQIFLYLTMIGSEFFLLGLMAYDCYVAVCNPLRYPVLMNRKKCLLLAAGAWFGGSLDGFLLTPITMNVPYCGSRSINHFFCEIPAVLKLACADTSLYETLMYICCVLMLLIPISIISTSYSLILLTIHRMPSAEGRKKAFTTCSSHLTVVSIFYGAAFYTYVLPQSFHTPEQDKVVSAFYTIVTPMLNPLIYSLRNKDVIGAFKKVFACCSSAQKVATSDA", "method_in_brief": "as §1"}, "OR2T12 (Homo sapiens)": {"target": "OR2T12 (Homo sapiens) (UniProt Q8NG77)", "sequence (Q8NG77 whole entry)": "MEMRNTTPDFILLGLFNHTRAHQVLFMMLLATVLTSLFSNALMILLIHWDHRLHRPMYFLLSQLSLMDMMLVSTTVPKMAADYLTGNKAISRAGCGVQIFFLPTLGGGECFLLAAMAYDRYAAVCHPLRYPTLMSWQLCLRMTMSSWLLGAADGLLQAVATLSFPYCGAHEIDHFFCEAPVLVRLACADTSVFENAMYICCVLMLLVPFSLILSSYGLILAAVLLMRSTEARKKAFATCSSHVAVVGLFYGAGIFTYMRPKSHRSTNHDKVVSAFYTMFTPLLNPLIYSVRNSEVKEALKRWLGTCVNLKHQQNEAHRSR", "method_in_brief": "as §1"}},
  "data": [
    {"smiles": "Cc1ccc(O)c(C)c1", "values": [
      {"measurement": "odorant receptor agonist call", "setting": "OR2M3 (Homo sapiens)", "value": "inactive"}
    ]},
    {"smiles": "COc1ccc(C=O)cc1", "values": [
      {"measurement": "odorant receptor agonist call", "setting": "OR2M3 (Homo sapiens)", "value": "inactive"}
    ]},
    {"smiles": "CCC1CCC(=O)O1", "note": "(stereo not given)", "values": [
      {"measurement": "odorant receptor agonist call", "setting": "OR2M7 (Homo sapiens)", "value": "inactive"}
    ]},
    {"smiles": "O=CC=Cc1ccccc1", "values": [
      {"measurement": "odorant receptor agonist call", "setting": "OR2M4 (Homo sapiens)", "value": "active"},
      {"measurement": "odorant receptor agonist call", "setting": "OR2T10 (Homo sapiens)", "value": "active"}
    ]},
    {"smiles": "O=Cc1ccccc1", "values": [
      {"measurement": "odorant receptor agonist call", "setting": "OR2M4 (Homo sapiens)", "value": "inactive"},
      {"measurement": "odorant receptor agonist call", "setting": "OR2T10 (Homo sapiens)", "value": "inactive"}
    ]},
    {"smiles": "O=c1cc(O)c2ccccc2o1", "values": [
      {"measurement": "odorant receptor agonist call", "setting": "OR2M7 (Homo sapiens)", "value": "inactive"}
    ]},
    {"smiles": "C=CCOC(=O)Cc1ccccc1", "values": [
      {"measurement": "odorant receptor agonist call", "setting": "OR2M3 (Homo sapiens)", "value": "inactive"},
      {"measurement": "odorant receptor agonist call", "setting": "OR2M4 (Homo sapiens)", "value": "inactive"},
      {"measurement": "odorant receptor agonist call", "setting": "OR2M5 (Homo sapiens)", "value": "inactive"},
      {"measurement": "odorant receptor agonist call", "setting": "OR2M5 D11G", "value": "inactive"},
      {"measurement": "odorant receptor agonist call", "setting": "OR2M7 (Homo sapiens)", "value": "inactive"},
      {"measurement": "odorant receptor agonist call", "setting": "OR2S2 (Homo sapiens)", "value": "inactive"},
      {"measurement": "odorant receptor agonist call", "setting": "OR2T1 (Homo sapiens)", "value": "inactive"},
      {"measurement": "odorant receptor agonist call", "setting": "OR2T10 (Homo sapiens)", "value": "inactive"},
      {"measurement": "odorant receptor agonist call", "setting": "OR2T11 (Homo sapiens)", "value": "inactive"},
      {"measurement": "odorant receptor agonist call", "setting": "OR2T12 (Homo sapiens)", "value": "inactive"}
    ]},
    {"smiles": "C=CCc1ccccc1", "values": [
      {"measurement": "odorant receptor agonist call", "setting": "OR2M7 (Homo sapiens)", "value": "inactive"}
    ]},
    {"smiles": "Cc1ccccc1O", "values": [
      {"measurement": "odorant receptor agonist call", "setting": "OR2M3 (Homo sapiens)", "value": "inactive"}
    ]},
    {"smiles": "CSSC", "values": [
      {"measurement": "odorant receptor agonist call", "setting": "OR2M3 (Homo sapiens)", "value": "inactive"}
    ]},
    {"smiles": "CCOC(=O)Cc1ccccc1", "values": [
      {"measurement": "odorant receptor agonist call", "setting": "OR2M3 (Homo sapiens)", "value": "inactive"}
    ]},
    {"smiles": "SCc1ccco1", "values": [
      {"measurement": "odorant receptor agonist call", "setting": "OR2M3 (Homo sapiens)", "value": "inactive"}
    ]},
    {"smiles": "C=CCSSCC=C", "values": [
      {"measurement": "odorant receptor agonist call", "setting": "OR2M3 (Homo sapiens)", "value": "inactive"}
    ]},
    {"smiles": "Cc1c([N+](=O)[O-])c(C)c([N+](=O)[O-])c(C(C)(C)C)c1[N+](=O)[O-]", "values": [
      {"measurement": "odorant receptor agonist call", "setting": "OR2M3 (Homo sapiens)", "value": "inactive"},
      {"measurement": "odorant receptor agonist call", "setting": "OR2M5 (Homo sapiens)", "value": "inactive"},
      {"measurement": "odorant receptor agonist call", "setting": "OR2M7 (Homo sapiens)", "value": "inactive"},
      {"measurement": "odorant receptor agonist call", "setting": "OR2S2 (Homo sapiens)", "value": "inactive"},
      {"measurement": "odorant receptor agonist call", "setting": "OR2T1 (Homo sapiens)", "value": "inactive"},
      {"measurement": "odorant receptor agonist call", "setting": "OR2T10 (Homo sapiens)", "value": "inactive"},
      {"measurement": "odorant receptor agonist call", "setting": "OR2T11 (Homo sapiens)", "value": "inactive"},
      {"measurement": "odorant receptor agonist call", "setting": "OR2T12 (Homo sapiens)", "value": "inactive"}
    ]},
    {"smiles": "C=CCc1ccc(OC)cc1", "values": [
      {"measurement": "odorant receptor agonist call", "setting": "OR2M3 (Homo sapiens)", "value": "inactive"},
      {"measurement": "odorant receptor agonist call", "setting": "OR2T10 (Homo sapiens)", "value": "inactive"}
    ]},
    {"smiles": "O=C(O)Cc1ccccc1", "values": [
      {"measurement": "odorant receptor agonist call", "setting": "OR2M3 (Homo sapiens)", "value": "inactive"}
    ]}
  ]
}
